High-throughput results deposited in PubChem BioAssay by several laboratories.
Rce1 inh: blocks yeast Ras-converting enzyme; yeast membranes, quenched prenylated peptide cleavage fluorescence; AID 2563; calls only; Q03530; 290,000 compounds, 0.27% hits;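 active = fall in fluorescence gain of 50% or more versus controls, with final raw signal at or below 3038400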
Rev-erbA mod: modulators of human Rev-erb alpha DNA binding; P20393; 370,000 compounds, 0.79% hits; activity, % at 10 µM; Rev-erbα–FITC-DNA binding, fluorescence polarization, 90 min;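 active = activity above about 14%, limit read from the data; passing the limit was not always enough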
Target sequence (P20393 whole entry, looked up): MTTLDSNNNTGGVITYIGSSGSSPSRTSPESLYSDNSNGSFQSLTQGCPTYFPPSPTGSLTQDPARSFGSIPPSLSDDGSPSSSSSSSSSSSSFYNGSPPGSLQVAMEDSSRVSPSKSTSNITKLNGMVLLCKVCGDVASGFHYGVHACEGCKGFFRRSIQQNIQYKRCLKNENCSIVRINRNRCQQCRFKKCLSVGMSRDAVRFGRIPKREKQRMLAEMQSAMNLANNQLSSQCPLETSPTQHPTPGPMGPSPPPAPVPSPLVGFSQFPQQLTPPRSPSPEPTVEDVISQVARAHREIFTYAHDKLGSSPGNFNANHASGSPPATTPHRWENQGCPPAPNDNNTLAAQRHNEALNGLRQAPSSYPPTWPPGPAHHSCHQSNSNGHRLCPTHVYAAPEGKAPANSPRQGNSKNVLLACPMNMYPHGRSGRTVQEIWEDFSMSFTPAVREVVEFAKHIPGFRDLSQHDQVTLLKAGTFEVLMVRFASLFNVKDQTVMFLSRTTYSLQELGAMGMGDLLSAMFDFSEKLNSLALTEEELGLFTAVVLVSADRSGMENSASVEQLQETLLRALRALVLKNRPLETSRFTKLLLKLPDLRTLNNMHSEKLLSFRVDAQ
PG9 Ab binder: small molecules binding HIV-1 gp120 antibody PG9. inhibition, % at 6.7 µM. TR-FRET gp120-PG9 antibody binding. AID 624416. 360,000 compounds, 0.43% hits; in the data active = inhibition above about 8.5%
UCH37 DUB inh: blocks the human deubiquitinase UCH37; Q9Y5K5; inhibition, % (test concentration not listed); 330,000 compounds, 0.33% hits; purified proteasome/UCH37, Ub-AMC cleavage fluorescence;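 active = mean inhibition over replicate wells above about 20%, limit read from the data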
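Assay system: Proteasome-bound UCH37. Buffer or medium: pH 7.4 Tris-HCl (50 mM) with ovalbumin, ATP-MgCl2, DTT. Incubation: 30 min preincubation with enzyme, 25 min cleavage at room temperature. Measured by: fluorescence, ex 355 nm, em 460 nm. Read-out basis: percent inhibition. Control set: wells without proteasome as full block, compound-free enzyme plus substrate as uninhibited.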
Yeast superoxide: caloric restriction mimetics inhibiting age-related superoxide in yeast; S. cerevisiae aged cells, superoxide DHE fluorescence; stronger effect = lower value; superoxide response (% of plate mean), % at 10 µM; 330,000 compounds, 0.18% hits;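 active = superoxide response under a set limit, about three screen SD below normal, cut at about 65% in these data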;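 note: yeast aged for seven days with compound at 30 °C before DHE staining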
MIN6 prolif: MIN6 beta-cell proliferation induction; MIN6 cells proliferation, ATPlite luminescence, 48 h; cells starved in 0.2% serum; 100% = growth in 10% serum; proliferation, % at 10 µM; 330,000 compounds, 0.29% hits; AID 2380;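 active = compounds whose signal lies at least 3.5 SD above the mean of all wells on their plate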
Superoxide pick: yeast aging superoxide inhibition, cherry pick confirmation; shares compounds with Yeast superoxide; 850 compounds, 1% hits; S. cerevisiae aging, superoxide DHE fluorescence; stronger effect = lower value; superoxide response (% of plate), % at 10 µM; AID 434994;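 active = superoxide signal below 65% of the plate average of sample wells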;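 note: cells aged with compound for 7 days at 30 degrees C before staining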
DHE fluor count: counter-screen for compounds affecting DHE oxidation and fluorescence in yeast; shares compounds with Yeast superoxide; S. cerevisiae BY4741, flow cytometry; stronger effect = lower value; fluorescence response, % at 10 µM; 850 tested, under 10 active;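 active = fluorescence response below 15%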;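 note: lower means stronger quenching of DHE signal or ROS scavenging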
Numbers stand for hits; 0 = inactive; - = no result given. An excerpt weighted towards active compounds, which were near 1.9% of everything screened.

SMILES	Rce1 inh	Rev-erbA mod	PG9 Ab binder	UCH37 DUB inh	Yeast superoxide	MIN6 prolif	Superoxide pick	DHE fluor count
O=C(Cn1cncn1)NN=Cc1ccc(Cl)cc1	-	-	-	0	-	-	-	-
COc1cc(C=Nn2c(-c3ccccc3)n[nH]c2=S)cc(OC)c1O	-	-	-	0	-	-	-	-
COc1ccc(-c2nc(C#N)c(N3CCN(c4ccccc4)CC3)o2)cc1	0	0	0	0	0	0	-	-
COc1ccc(CNC(=O)c2c(O)c3cc(OC)c(OC)cc3[nH]c2=O)cc1OC	0	0	0	0	0	0	-	-
CCOc1ccc(NC(=O)CCn2nc(C)c(S(=O)(=O)N3CCCCC3)c2C)cc1	0	0	0	0	58.3	0	0	0
Cc1cc(C)nc(SCC(=O)Nc2cc(C)on2)n1	0	0	0	0	0	0	-	-
Oc1ccc(C=NNC(=S)NCc2ccco2)cc1	-	-	-	0	-	-	-	-
COc1ccc(Br)cc1C=NNC(=O)CNC(=O)/C=C/c1ccccc1	-	-	-	0	-	-	-	-
O=C(CC1CCCCC1)NCCS(=O)(=O)N1CCN(c2ccccc2)CC1	0	0	0	0	64.0	0	0	0
CCCc1cc(=O)oc2cc(OCC(=O)N3CCC(C(N)=O)CC3)ccc12	-	0	0	0	0	0	-	-
O=C(c1ccccc1)N1CCN(c2ccccc2F)CC1	0	0	0	0	0	0	0	0
CC(=NNc1ccc(Cl)c(C(=O)O)c1)c1ccc(N2CCOCC2)cc1	-	-	-	0	-	-	-	-
COc1ccc(C=NNC(=O)CCC(=O)Nc2ccccc2)cc1OC	-	-	-	0	-	-	-	-
O=C(O)C1CCCN1S(=O)(=O)c1ccc(F)cc1 (centres undefined)	0	0	0	0	0	0	0	0
CC1(C)CC(N2CN(C3CCCCC3)CC2=O)CC(C)(C)N1	0	0	0	0	61.4	0	0	0
CSCCC(NC(=O)c1ccccc1Br)C(=O)NCc1ccc(F)cc1 (centres undefined)	0	0	0	0	23.1	0	0	0
O=C(NC(Cc1ccccc1)C(=O)O)/C(=C/c1ccccc1)NC(=O)c1ccccc1 (centres undefined)	0	0	0	-	64.6	0	0	0
CCN1CCCc2cc(CN(CCN3CCOCC3)C(=S)Nc3ccccc3C)ccc21	0	0	0	0	61.0	0	0	0
O=C(c1ccccc1Br)N1CCN(c2ccccc2)CC1	0	0	0	0	0	0	0	0
O=C1CC(N2CCN(S(=O)(=O)c3ccccc3F)CC2)C(=O)N1c1ccc(F)cc1F (centres undefined)	-	0	0	0	65.5	0	0	0
Cc1n[nH]c(C)c1CCC(=O)NN=Cc1c(C)[nH]c2ccccc12	-	-	-	0	-	-	-	-
COc1ccc(-n2nc3c(c2NC(=O)C(C)Oc2ccccc2)CS(=O)(=O)C3)cc1 (centres undefined)	0	0	0	0	53.7	0	0	0
Cc1nn(-c2ccc(Cl)cc2)c(=O)c2ccccc12	0	0	0	0	0	0	-	-
CCOC(=O)c1nn(-c2ccccc2F)c2nc(-c3ccco3)c(C#N)c(=O)n12	0	0	0	0	0	0	-	-
COc1ccc(CC(=O)Nc2cc(S(=O)(=O)N3CCOCC3)ccc2N2CCCC2)cc1OC	-	0	0	0	0	0	0	0
SMILES	Rce1 inh	Rev-erbA mod	PG9 Ab binder	UCH37 DUB inh	Yeast superoxide	MIN6 prolif	Superoxide pick	DHE fluor count
CC1CCc2c(sc(NC(=O)CSc3nc4c(c(C(F)(F)F)n3)CCc3ccccc3-4)c2C(N)=O)C1 (centres undefined)	0	0	0	0	0	0	-	-
O=C(Nc1ccccc1)/C(=C/c1cccnc1)NC(=O)c1ccco1	0	0	0	0	61.8	0	0	0
Cc1ccc(-c2nc(N)n(S(C)(=O)=O)n2)cc1	0	0	0	0	65.2	0	0	0
CCCCn1nc(NC(=O)c2cccs2)c2cc3ccccc3nc21	0	0	0	0	65.0	0	0	0
CN(C)c1ccc(C(=O)OCC(=O)NCCNC(=O)COC(=O)c2ccc(N(C)C)cc2)cc1	0	0	0	0	0	0	-	-
COc1cc2c(C#N)c(N3CCOCC3)nc(N)c2c(N)n1	0	0	0	0	0	0	-	-
CCC(=O)c1ccc(N2CCN(C(=O)c3ccccc3)CC2)c(F)c1	0	0	0	0	0	0	0	0
Cc1ccc(N2CCN(C(=O)c3ccccc3Br)CC2)c(C)c1	0	0	0	0	0	0	0	0
COc1cccc(NC(C(=O)Nc2cccc(C(C)=O)c2)c2ccccc2)c1 (centres undefined)	0	0	0	0	59.6	0	0	0
